Measured values from ChEMBL document CHEMBL1914459 (Bioorg Med Chem Lett, 2011).

Experiments:
[1] = target: T1, Prostaglandin D2 receptor 2 (Homo sapiens, UniProt Q9Y5Y4); test: Displacement of [3H]PGD2 from human CRTH2 receptor
T1 sequence (Q9Y5Y4 whole entry): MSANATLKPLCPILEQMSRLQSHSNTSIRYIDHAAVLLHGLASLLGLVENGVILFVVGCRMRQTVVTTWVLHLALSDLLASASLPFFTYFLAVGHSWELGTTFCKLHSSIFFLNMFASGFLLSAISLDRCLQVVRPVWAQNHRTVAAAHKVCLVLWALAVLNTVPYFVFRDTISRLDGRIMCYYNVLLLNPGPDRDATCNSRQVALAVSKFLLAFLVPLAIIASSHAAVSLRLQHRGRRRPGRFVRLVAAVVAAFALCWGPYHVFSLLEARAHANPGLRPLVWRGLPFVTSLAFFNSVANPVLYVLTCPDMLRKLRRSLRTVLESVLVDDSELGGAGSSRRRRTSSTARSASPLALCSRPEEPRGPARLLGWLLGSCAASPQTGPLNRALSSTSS
Outline: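 Radioligand binding with ³H-PGD₂ as the labelled ligand; IC₅₀ reported as mean of n >2 measurements.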

[2] = target: T1, Prostaglandin D2 receptor 2; test: Antagonist activity at human CRTh2 receptor expressed in HEK cells assessed as inhibition of PGD2-induced calcium flux; type: functional, cell-based, HEK293
[3] = Lipophilicity, log D of the compound at pH 7.4; conditions: buffer
[4] = Inhibition of human recombinant aldose reductase 2 after 15 mins by spectrophotometry analysis
[5] = target: Aldehyde reductase AKR1A1 (Homo sapiens); test: Inhibition of human recombinant aldose reductase 1 after 15 mins by spectrophotometry analysis
[6] = Intrinsic clearance in rat hepatocytes assessed as per 1 x 10^6 cells
[7] = Volume of distribution at steady state in Sprague-Dawley rat at 1 mg/kg, iv; type: ADME, organism-based; set-up: dose 1 mg/kg, route intravenous; conditions: in vivo, read-out: Vdss
[8] = Clearance in Sprague-Dawley rat at 1 mg/kg, iv; type: ADME, organism-based; set-up: dose 1 mg/kg, route intravenous; conditions: in vivo
[9] = Oral bioavailability in Sprague-Dawley rat at 4 mg/kg; type: ADME, organism-based; conditions: in vivo
[10] = Half life in Sprague-Dawley rat at 1 mg/kg, iv; type: ADME, organism-based; set-up: dose 1 mg/kg, route intravenous; conditions: in vivo
Cytochrome P450 2C9 = Cytochrome P450 2C9 (Homo sapiens, UniProt P11712); test: Inhibition of CYP2C9; type: ADME
Chain of Cytochrome P450 2C9 (P11712 whole entry): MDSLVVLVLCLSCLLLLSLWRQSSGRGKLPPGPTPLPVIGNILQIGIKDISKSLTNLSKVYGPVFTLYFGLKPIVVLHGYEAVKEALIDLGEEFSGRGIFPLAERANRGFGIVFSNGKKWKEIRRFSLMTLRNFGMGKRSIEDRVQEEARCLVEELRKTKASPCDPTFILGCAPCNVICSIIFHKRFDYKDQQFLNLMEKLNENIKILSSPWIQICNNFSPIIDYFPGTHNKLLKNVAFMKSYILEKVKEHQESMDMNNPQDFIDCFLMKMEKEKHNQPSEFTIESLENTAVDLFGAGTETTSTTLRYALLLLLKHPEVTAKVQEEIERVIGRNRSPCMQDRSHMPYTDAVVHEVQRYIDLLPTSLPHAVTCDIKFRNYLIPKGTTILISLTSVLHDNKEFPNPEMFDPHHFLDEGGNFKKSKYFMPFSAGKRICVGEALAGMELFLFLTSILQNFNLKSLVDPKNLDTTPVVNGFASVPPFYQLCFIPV

Homo sapiens = species on record: Homo sapiens; test: Selectivity ratio of IC50 for human recombinant aldose reductase 1 to IC50 for human CRTh2 receptor
Outline: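 Ratio of two IC50s from separate assays. […] ALR1 activity was followed at […] as NADPH oxidation, at 22 °C. All reagents except NADPH were preincubated 15 min before NADPH started the reaction. Initial linear rates were corrected for non-enzymatic NADPH oxidation, and % inhibition was taken against no-compound control.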

[11] = Oral bioavailability in Sprague-Dawley rat at 3 mg/kg; type: ADME, organism-based; conditions: in vivo

O=C(O)Cn1cc(Sc2ccc(Cl)cc2)c2cc(Cl)ccc21
IC50 [1]: 89 nM

Cc1c(Sc2ccc(Cl)cc2)c2cc(Cl)ccc2n1CC(=O)O
IC50 [2]: 35 nM
IC50 [1]: 13 nM

CCN(C(C)=O)c1cccc2c1c(Sc1ccc(Cl)cc1)c(C)n2CC(=O)O
logD [3]: 1.6

Cc1c(Sc2ccc(Cl)cc2)c2cc(S(C)(=O)=O)ccc2n1CC(=O)O
IC50 [1]: 71 nM
logD [3]: 0.5

CCS(=O)(=O)c1ccc(Oc2c(C)n(CC(=O)O)c3ccc(C(F)(F)F)cc23)cc1
IC50 [4]: > 10000 nM
IC50 [5]: 3980 nM
IC50 [1]: 3.5 nM
logD [3]: 0.3

Cc1c(Sc2ccc(Cl)cc2)c2c(C#N)c(Cl)ccc2n1CC(=O)O
IC50 [4]: 4730 nM
IC50 [5]: 2240 nM
IC50 [1]: 6.1 nM
hepatocyte CLint [6]: 6 µL/min/1e6 cells
logD [3]: 1.6

Cc1ccc2c(c1)c([S+]([O-])c1ccc(Cl)cc1)c(C)n2CC(=O)O (stereo not drawn)
IC50 [1]: 1000 nM
hepatocyte CLint [6]: < 5 µL/min/1e6 cells
logD [3]: 0.1

Cc1c(Sc2ccc(Cl)cc2)c2c(-c3cnccn3)cccc2n1CC(=O)O
IC50 [1]: 0.6 nM
hepatocyte CLint [6]: 12 µL/min/1e6 cells
logD [3]: 0

Cc1ccc2c(c1)c(S(=O)(=O)c1ccc(Cl)cc1)c(C)n2CC(=O)O
IC50 [4]: 6310 nM
IC50 [1]: 26 nM
logD [3]: 0.1

Cc1c(Oc2ccc(Cl)cc2)c2c(-c3ccccc3)cccc2n1CC(=O)O
IC50 [1]: 4 nM
hepatocyte CLint [6]: 14 µL/min/1e6 cells

Cc1c(Sc2ccc(Cl)cc2)c2cc(Cl)ccc2n1Cc1nnn[nH]1
IC50 [1]: 1470 nM

CC(=O)Nc1cccc2c1c(Oc1ccc(Cl)cc1)c(C)n2CC(=O)O
IC50 [1]: 18 nM
logD [3]: -1.4

Cc1c(Sc2ccc(Cl)cc2)c2ccc(Cl)cc2n1CC(=O)O
IC50 [4]: 2000 nM
IC50 [1]: 42 nM
hepatocyte CLint [6]: 64 µL/min/1e6 cells
logD [3]: 2.5

COc1ccc(Sc2c(C)n(CC(=O)O)c3ccc(C)cc23)cc1
IC50 [4]: 251 nM
IC50 [5]: 282 nM
IC50 [1]: 7.1 nM
hepatocyte CLint [6]: 24 µL/min/1e6 cells
logD [3]: 1

Cc1c(Sc2ccc(Cl)cc2)c2c(S(C)(=O)=O)cccc2n1CC(=O)O
IC50 [1]: 11 nM
logD [3]: 0.6

Cc1c(Sc2ccc(Cl)cc2)c2cc(-c3ccccc3)ccc2n1CC(=O)O
IC50 [4]: 4470 nM
IC50 [5]: 1780 nM
IC50 [1]: 3.5 nM
logD [3]: 3.7

Cc1c(Sc2ccc(Cl)cc2)c2cccc(Cl)c2n1CC(=O)O
IC50 [4]: 11200 nM
IC50 [1]: 60 nM
hepatocyte CLint [6]: 75 µL/min/1e6 cells
logD [3]: 2

Cc1ccc2c(c1)c(Sc1cccc(Cl)c1)c(C)n2CC(=O)O
IC50 [4]: 3160 nM
IC50 [1]: 3 nM
hepatocyte CLint [6]: 31 µL/min/1e6 cells
logD [3]: 1.9

Cc1c(Sc2ccc(Cl)cc2)c2cc(Cl)c(C#N)cc2n1CC(=O)O
IC50 [1]: 178 nM
hepatocyte CLint [6]: 29 µL/min/1e6 cells

Cn1c(CC(=O)O)c(Sc2ccccc2)c2ccccc21
IC50 [1]: 794 nM

Cc1c(Oc2ccc(Cl)cc2)c2cc(C(F)(F)F)ccc2n1CC(=O)O
IC50 [1]: 11 nM
logD [3]: 2.3

Cc1ccc2c(c1)c(S(=O)(=O)c1ccccc1Cl)c(C)n2CC(=O)O
IC50 [1]: 178 nM
hepatocyte CLint [6]: 21 µL/min/1e6 cells

Cc1c(S(=O)(=O)c2ccc(Cl)cc2)c2cc(F)ccc2n1CC(=O)O
IC50 [1]: 7.1 nM
hepatocyte CLint [6]: < 3 µL/min/1e6 cells
logD [3]: -0.2

Cc1c(Sc2ccc(Cl)cc2)c2c(NS(C)(=O)=O)cccc2n1CC(=O)O
IC50 [4]: > 5310 nM
Vd [7]: 1.1 L/kg
clearance [8]: 11 mL/min/kg
bioavailability [9]: 42%
half-life [10]: 1.7 h
IC50 [1]: 1.8 nM
hepatocyte CLint [6]: 6 µL/min/1e6 cells
IC50 (Cytochrome P450 2C9): 10000 nM
logD [3]: 0.2

COc1cccc(S(=O)(=O)c2c(C)n(CC(=O)O)c3ccc(C)cc23)c1
IC50 [4]: 724 nM
Ratio IC50 (Homo sapiens): < 20
IC50 [5]: 115 nM
IC50 [1]: 71 nM
hepatocyte CLint [6]: 14 µL/min/1e6 cells
logD [3]: -0.4

CNC(=O)c1cccc2c1c(Sc1ccc(Cl)cc1)c(C)n2CC(=O)O
IC50 [1]: 45 nM
hepatocyte CLint [6]: < 3 µL/min/1e6 cells
logD [3]: -0.9

Cc1ccc2c(c1)c(Sc1ccccc1Cl)c(C)n2CC(=O)O
IC50 [4]: 11200 nM
IC50 [1]: 2.6 nM
hepatocyte CLint [6]: 24 µL/min/1e6 cells
logD [3]: 1.7

Cc1c(Sc2ccc(Cl)cc2)c2c(Cl)nccc2n1CC(=O)O
IC50 [1]: 32 nM
logD [3]: 0.9

Cc1c(Sc2ccc(Cl)cc2)c2cc(F)ccc2n1CC(=O)O
IC50 [4]: > 7940 nM
IC50 [5]: 3160 nM
IC50 [1]: 1.6 nM
hepatocyte CLint [6]: 19 µL/min/1e6 cells
logD [3]: 1.8

CCS(=O)(=O)Nc1cccc2c1c(Oc1ccc(Cl)cc1)c(C)n2CC(=O)O
IC50 [1]: 36 nM

Cc1ccc2c(n1)c(Sc1ccc(Cl)cc1)c(C)n2CC(=O)O
IC50 [1]: 56 nM
logD [3]: 0.4

Cc1ccc2c(c1)c(Sc1ccc(Cl)cc1)c(C)n2CC(=O)O
IC50 [2]: 87 nM
IC50 [1]: 15 nM
hepatocyte CLint [6]: 18 µL/min/1e6 cells
IC50 (Cytochrome P450 2C9): 800 nM

Cc1c(Sc2ccc(Cl)cc2)c2cc(Cl)ccc2n1C(C)C(=O)O (stereo not drawn)
IC50 [1]: 501 nM

Cc1c(Sc2ccc(Cl)cc2)c2c(-c3ccccc3)cccc2n1CC(=O)O
IC50 [1]: 1 nM
hepatocyte CLint [6]: 25 µL/min/1e6 cells
logD [3]: 2.6

Cc1c(S(=O)(=O)c2ccc(Cl)cc2)c2c(NS(C)(=O)=O)cccc2n1CC(=O)O
IC50 [4]: > 5840 nM
IC50 [5]: 63 nM
IC50 [1]: 7.9 nM
logD [3]: -0.8

Cc1ccc2c(c1)c(S(=O)(=O)c1c(Cl)cccc1Cl)c(C)n2CC(=O)O
IC50 [1]: 126 nM

Cc1c(Sc2ccc(Cl)cc2)c2ccc(S(C)(=O)=O)cc2n1CC(=O)O
IC50 [1]: 159 nM
hepatocyte CLint [6]: < 3 µL/min/1e6 cells
logD [3]: 0.8

Cc1c(Sc2ccc(Cl)cc2)c2c(-c3nccs3)cccc2n1CC(=O)O
IC50 [1]: 3.5 nM

Cc1c(Oc2ccc(Cl)cc2)c2cc(F)ccc2n1CC(=O)O
IC50 [1]: 5 nM
hepatocyte CLint [6]: < 3 µL/min/1e6 cells
logD [3]: 1.3

Cc1c(Sc2ccc(Cl)cc2)c2c(Cl)cccc2n1CC(=O)O
IC50 [4]: 5010 nM
IC50 [5]: 1780 nM
IC50 [1]: 25 nM
logD [3]: 2.2

Cc1c(F)ccc2c1c(Sc1ccc(Cl)cc1)c(C)n2CC(=O)O
IC50 [4]: 3550 nM
IC50 [5]: 2240 nM
IC50 [1]: 1.3 nM
logD [3]: 2.2

Cc1ccc2c(c1)c(Sc1ccc(S(C)(=O)=O)cc1)c(C)n2CC(=O)O
IC50 [4]: > 10000 nM
IC50 [1]: 1.4 nM
hepatocyte CLint [6]: 7 µL/min/1e6 cells
IC50 (Cytochrome P450 2C9): 5200 nM
logD [3]: -0.1

CC(=O)Nc1ccc2c(c1)c(Sc1ccc(Cl)cc1)c(C)n2CC(=O)O
IC50 [1]: 56 nM
hepatocyte CLint [6]: 8 µL/min/1e6 cells
logD [3]: 0.2

Cc1c(Oc2ccc(Cl)cc2)c2c(NS(C)(=O)=O)cccc2n1CC(=O)O
Vd [7]: 1.7 L/kg
bioavailability [11]: > 46%
clearance [8]: 20 mL/min/kg
half-life [10]: 1.4 h
IC50 [1]: 3.5 nM
hepatocyte CLint [6]: 8 µL/min/1e6 cells
logD [3]: -1

Cc1ccc2c(c1)c(S(=O)(=O)c1cccc(Cl)c1)c(C)n2CC(=O)O
IC50 [1]: 79 nM
